Data published in ChEMBL document CHEMBL1649354, “Bioactivity-guided isolation of GABA(A) receptor modulating constituents from the rhizomes of Actaea racemosa” (J Nat Prod, 2010).

Tests used:
Format in all cases: cell-based
[1] = test system: Oocyte; test: (§1) Allosteric modulation of alpha1beta2gamma2S GABAA receptor expressed in Xenopus laevis oocytes assessed as stimulation of GABA-induced chloride current by electrophysiology
How it was run: (§2)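 Two-microelectrode voltage clamp of oocytes. GABA applied at EC3-10 (3-10% of maximal current), set at the start of each experiment. Compound pre-applied for 1 min before GABA. Enhancement taken as (I(GABA+Comp)/IGABA) - 1. Concentration-response data fitted to 1/[1 + (EC50/[Comp])nH]. Mean ± SE from ≥4 oocytes and ≥2 oocyte batches.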

[2] = as §1; conditions: Oocyte; how it was run: as §2
[3] = test system: Oocyte; test: Allosteric modulation of alpha1beta2gamma2S GABAA receptor expressed in Xenopus laevis oocytes assessed as stimulation of GABA-induced chloride current at 100 uM by electrophysiology
How it was run: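 Two-microelectrode voltage clamp; GABA at EC3-10 (eliciting 3–10% of maximal current, determined at the start of each experiment). Test material applied for 1 min equilibration before GABA, then co-applied. Stimulation calculated as (I(GABA+Comp)/IGABA) − 1 at 100 µM, reported as %. Mean ± SE, n = 4–7 oocytes, at least two oocyte batches; oocytes with currents >3 µA discarded.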

[4] = test system: Oocyte; test: Allosteric modulation of alpha1beta2gamma2S GABAA receptor expressed in Xenopus laevis oocytes assessed as stimulation of GABA-induced chloride current at 300 uM by electrophysiology; how it was run: as §2

| Compound | Activity [1] | EC50 [2] [µM] | Activity [3] [%] | Activity [4] [%] |
| --- | --- | --- | --- | --- |
| CC(=O)OC(C)(C)[C@H]1O[C@@]23O[C@H]1C[C@@H](C)[C@@H]2[C@@]1(C)CC[C@@]24C[C@@]25CC[C@H](O[C@@H]2OC[C@H](O)[C@H](O)[C@H]2O)C(C)(C)[C@@H]5CC[C@H]4[C@]1(C)[C@H]3O | Dose-dependent effect | 26 | 271 | 289 |
| C[C@@H]1C[C@@H]2O[C@@]3(O[C@@H]2C(C)(C)O)[C@H](O)[C@@]2(C)[C@@H]4CC[C@H]5C(C)(C)[C@@H](O)CC[C@@]56C[C@@]46CC[C@]2(C)[C@@H]13 | – | – | 104 | – |
| CC(=O)O[C@H](C[C@@H](C)[C@H]1C(=O)[C@H](O)[C@@]2(C)[C@@H]3CC[C@H]4C(C)(C)[C@@H](O)CC[C@@]45C[C@@]35CC[C@]12C)[C@H]1OC1(C)C | – | – | 64 | – |
| CC(=O)O[C@H](C[C@@H](C)[C@H]1C(=O)[C@H](O)[C@@]2(C)[C@@H]3CC[C@H]4C(C)(C)[C@@H](O[C@@H]5OC[C@@H](O)[C@H](O)[C@H]5O)CC[C@@]45C[C@@]35CC[C@]12C)[C@H]1OC1(C)C | Dose-dependent effect | 27 | 1690 | 1950 |
| CC(=O)O[C@@H]1C[C@@]23C[C@@]24CC[C@H](O)C(C)(C)[C@@H]4CC[C@H]3[C@]2(C)C[C@@H]3O[C@]4(C[C@@H](C)[C@@H]3[C@@]12C)O[C@H](O)[C@@]1(C)O[C@H]41 | – | – | 126 | – |
| CC(=O)O[C@@H]1C[C@@]23C[C@@]24CC[C@H](O[C@@H]2OC[C@@H](O)[C@H](O)[C@H]2O)C(C)(C)[C@@H]4CC[C@H]3[C@]2(C)C[C@@H]3O[C@]4(C[C@@H](C)[C@@H]3[C@@]12C)O[C@H](O)[C@@]1(C)O[C@@H]41 [ACTEIN] | Dose-dependent effect | 36 | 305 | 378 |
| C[C@@H]1C[C@@H]2O[C@@]3(O[C@@H]2C(C)(C)O)[C@H](O)[C@@]2(C)[C@@H]4CC[C@H]5C(C)(C)[C@@H](O[C@@H]6OC[C@@H](O)[C@H](O)[C@H]6O)CC[C@@]56C[C@@]46CC[C@]2(C)[C@@H]13 | Dose-dependent effect | 28 | 189 | 256 |
